According to ChEMBL document CHEMBL4007461, “Synthesis, Antiviral Potency, in Vitro ADMET, and X-ray Structure of Potent CD4 Mimics as Entry Inhibitors That Target the Phe43 Cavity of HIV-1 gp120” (J Med Chem, 2017):
≈ marks a conversion by molar mass, not a printed value.

Experiments:
[1] = tested on: Human immunodeficiency virus 1; assay: Antiviral activity against ENV pseudotyped CCR5-tropic HIV1 subtype C 225925-2, clone 22; assay type: functional; conditions: Human immunodeficiency virus 1, subtype C 225925-2, clone 22
Outline: (§1)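 Env-pseudotyped viruses made by co-transfecting HEK293T cells with an Env-deleted pSG3 backbone (8 µg) and an Env-expression plasmid (8 µg). Supernatants were harvested 2 days after transfection, filtered, titered and stored at −80 °C. They were used for single-cycle infection, and IC50 was taken from percent inhibition.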

[2] = tested on: Human immunodeficiency virus 1; assay: microbe, parasite or virus in culture; conditions: Human immunodeficiency virus 1, subtype A/E CRF01_AE clone 269
[3] = tested on: Human immunodeficiency virus 1; assay: microbe, parasite or virus in culture; conditions: Human immunodeficiency virus 1, subtype B p1058_11.B11.1550
[4] = Metabolic stability in human liver microsomes assessed as compound remaining at 45 mins in presence of NADPH by LC-MS/MS analysis; assay type: ADME, microsome; conditions: read-out: Stability
[5] = tested on: Human immunodeficiency virus 1; assay: Antiviral activity against ENV pseudotyped CCR5-tropic HIV1 p9014_01.TBI.4769; assay type: functional; conditions: Human immunodeficiency virus 1, p9014_01.TBI.4769; outline: as §1
[6] = tested on: Human immunodeficiency virus 1; assay: Antiviral activity against HIV1 3B infected in human MT2 cells assessed as inhibition of p24 antigen production pretreated with virus for 30 mins followed by 4 days incubation with cells by sandwich ELISA based multicycle infection assay; assay type: functional, cell-based
Outline: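 MT-2 cells were infected with HIV-1 IIIB at 100 TCID50 and preincubated 30 min with graded compound concentrations. Medium was replaced next day. Supernatants were collected 4 days post-infection, lysed with equal volume 5% Triton X-100, and p24 was measured by sandwich ELISA. IC50 came from percent inhibition of p24.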

Cytochrome P450 2C9 = Cytochrome P450 2C9 (Homo sapiens, UniProt P11712); assay: Inhibition of CYP2C9 in human liver microsomes using tolbutamide as substrate after 60 mins in presence of NADPH by LC-MS/MS analysis; assay type: ADME
[7] = tested on: Human immunodeficiency virus 1; assay: Antiviral activity against ENV pseudotyped CCR5-tropic HIV1 p9021_14.B2.4571; assay type: functional; conditions: Human immunodeficiency virus 1, p9021_14.B2.4571
[8] = Unbound fraction in human plasma at 5 uM by LC-MS/MS based equilibrium dialysis; assay type: ADME, cell-free
Cytochrome P450 2D6 = Cytochrome P450 2D6 (Homo sapiens, UniProt P10635); assay: Inhibition of CYP2D6 in human liver microsomes using dextromethorphan as substrate after 5 mins in presence of NADPH by LC-MS/MS analysis; assay type: ADME
[9] = target: Voltage-gated inwardly rectifying potassium channel KCNH2 (Homo sapiens, UniProt Q12809); assay: Inhibition of human ERG expressed in CHO cells by patch clamp electrophysiology assay; assay type: cell-based
Cytochrome P450 2C19 = Cytochrome P450 2C19 (Homo sapiens, UniProt P33261); assay: Inhibition of CYP2C19 in human liver microsomes using mephenytoin as substrate after 60 mins in presence of NADPH by LC-MS/MS analysis; assay type: ADME
[10] = tested on: Human immunodeficiency virus 1; assay: Antiviral activity against ENV pseudotyped CCR5-tropic HIV1 p1054.TC4.1499; assay type: functional
[11] = tested on: Human immunodeficiency virus 1; assay: microbe, parasite or virus in culture; conditions: Human immunodeficiency virus 1, subtype A/G CRF02_AG clone 263
[12] = tested on: Human immunodeficiency virus 1; assay: microbe, parasite or virus in culture; conditions: Human immunodeficiency virus 1, subtype C CAP210.2.00.E8
[13] = tested on: Human immunodeficiency virus 1; assay: microbe, parasite or virus in culture; conditions: Human immunodeficiency virus 1, subtype C ZM109F.PB4
[14] = Aqueous solubility of the compound at 1 to 100 uM in PBS at pH 7.4 after 2 hrs by turbidimetric analysis; assay type: physicochemical
Outline: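 DMSO stocks diluted 1:100 into phosphate-buffered saline pH 7.4, giving 1, 3, 10, 30 and 100 µM final in 1% DMSO. Seven replicate wells per concentration, incubated 2 h at 37 °C, absorbance read at 620 nm. Solubility taken as the concentration giving absorbance above the 1% DMSO vehicle.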

[15] = tested on: Human immunodeficiency virus 1
Cytochrome P450 3A4 = Cytochrome P450 3A4 (Homo sapiens, UniProt P08684); assay: Inhibition of CYP3A4 in human liver microsomes using midazolam as substrate after 5 mins in presence of NADPH by LC-MS/MS analysis; assay type: ADME
[16] = tested on: Human immunodeficiency virus 1; assay: Antiviral activity against ENV pseudotyped CCR5-tropic HIV1 subtype C 25711-2, clone 4; assay type: functional; conditions: Human immunodeficiency virus 1, subtype C 25711-2, clone 4
[17] = tested on: Human immunodeficiency virus 1; assay: microbe, parasite or virus in culture; conditions: Human immunodeficiency virus 1, subtype C QB099.391 M.ENV.B1
[18] = Apparent permeability from basolateral to apical side in human Caco2 cells at 10 uM at pH 7.4 by LC-MS/MS analysis; assay type: ADME, cell-based; conditions: Caco-2, pH 7.4
Outline: (§2)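 Caco-2 cells, passage 40-60, seeded on Transwell inserts at 1 x 10^5 cells/cm2 and grown 20 days in DMEM. Monolayers equilibrated 40 min in HBSS. Donor: compound at 10 µM final, 1% DMSO, in HBSS pH 7.4 with lucifer yellow as integrity marker. Sampled at 120 min, A-B and B-A, in duplicate, by LC-MS/MS. Papp = (dQ/dt)/(C0 × A); efflux ratio = Papp(B-A)/Papp(A-B).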

MT2 = assay: (§3) Cytotoxicity against human MT2 cells incubated for 4 days by XTT assay; assay type: cell-based; conditions: mt2, 96 h, 96 h
Outline: (§4)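 Run alongside the MT-2 multicycle infection assay. Compound at graded concentrations mixed with an equal volume of MT-2 cells (10^5 cells/ml). Medium replaced next day and culture continued four days.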

[19] = Intrinsic clearance in human liver microsomes assessed per mg protein in presence of NADPH by LC-MS/MS analysis; assay type: ADME, microsome; conditions: read-out: CLH
[20] = Apparent permeability from apical to basolateral side in human Caco2 cells at 10 uM at pH 7.4 by LC-MS/MS analysis; assay type: ADME, cell-based; conditions: Caco-2, pH 7.4; outline: as §2
[21] = tested on: Human immunodeficiency virus 1; assay: microbe, parasite or virus in culture; conditions: Human immunodeficiency virus 1, subtype C 6055-2, clone 3
[22] = tested on: Vesicular stomatitis virus; assay: Antiviral activity against G-glycoprotein expressing VSV; assay type: functional
Outline: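 VSV-G pseudovirus made in HEK293T cells from pVPack-VSV-G, MLV gag-pol pVPack-GP and pFB-luc plasmids. Virus was preincubated 30 min with graded compound concentrations, then added to U87-CD4-CXCR4 cells (1 x 10^4/well, plated overnight).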

[23] = tested on: Human immunodeficiency virus 1; assay: Antiviral activity against ENV pseudotyped CCR5-tropic HIV1 subtype D QA013.70I.ENV.M12; assay type: functional; conditions: Human immunodeficiency virus 1, subtype D QA013.70I.ENV.M12; outline: as §1
[24] = Inhibition of CYP1A in human liver microsomes using ethoxyresorufin as substrate after 5 mins in presence of NADPH by LC-MS/MS analysis
TZM = assay: (§5) Cytotoxicity against human TZM-bl cells incubated for 3 days by XTT assay; assay type: cell-based; conditions: tzm, 72 h
Outline: (§6)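 TZM-bl cells, 1 x 10^4/well, cultured overnight at 37 °C. Compounds added at graded concentrations for three days.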

[25] = tested on: Human immunodeficiency virus 1; assay: microbe, parasite or virus in culture; conditions: Human immunodeficiency virus 1, subtype C Du 172, clone 17
[26] = Inhibition of HIV1 reverse transcriptase by colorimetric assay; set-up: species or system Human immunodeficiency virus 1
Outline: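 HIV-1 reverse transcriptase activity measured with a commercial colorimetric reverse transcriptase kit, following the maker's instructions.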

[27] = tested on: Human immunodeficiency virus 1; assay: microbe, parasite or virus in culture; conditions: Human immunodeficiency virus 1, subtype D/A BF535.W6M.ENV.A1
[28] = Inhibition of HIV1 HXB2 gp120-mediated cell to cell fusion using human MAGI-CCR5 cells as indicator cells and Env/Tat-expressing HL2/3 cells as effector cells preincubated with MAGI-CCR5 cells for 1 hr followed by HL2/3 cells addition by beta-galactosidase reporter gene assay; conditions: Human immunodeficiency virus 1, HXB2
[29] = tested on: Human immunodeficiency virus 1; remark: listed apart in the source
[30] = tested on: Human immunodeficiency virus 1; assay: Antiviral activity against ENV pseudotyped CCR5-tropic HIV1 subtype D QD435.100M.ENV.B5; assay type: functional; conditions: Human immunodeficiency virus 1, subtype D QD435.100M.ENV.B5; outline: as §1
[31] = as §3; assay type: cell-based; conditions: MT2 cells; outline: as §4
[32] = as §5; assay type: cell-based; conditions: TZM-bl cells; outline: as §6

Chain of Cytochrome P450 3A4 (P08684 whole entry): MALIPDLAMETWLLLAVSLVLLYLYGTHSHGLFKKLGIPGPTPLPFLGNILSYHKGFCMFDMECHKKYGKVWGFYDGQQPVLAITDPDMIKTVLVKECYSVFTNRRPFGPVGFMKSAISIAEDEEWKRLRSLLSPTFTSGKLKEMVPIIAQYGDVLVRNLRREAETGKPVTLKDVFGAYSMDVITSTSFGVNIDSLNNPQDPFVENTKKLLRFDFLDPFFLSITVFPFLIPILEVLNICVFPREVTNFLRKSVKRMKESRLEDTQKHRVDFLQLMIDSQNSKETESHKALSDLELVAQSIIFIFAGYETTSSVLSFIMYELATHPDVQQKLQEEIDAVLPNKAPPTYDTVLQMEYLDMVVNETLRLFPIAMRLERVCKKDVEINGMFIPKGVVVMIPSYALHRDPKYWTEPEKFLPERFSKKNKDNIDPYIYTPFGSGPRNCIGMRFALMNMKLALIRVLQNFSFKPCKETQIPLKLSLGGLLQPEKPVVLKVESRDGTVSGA
Chain of Cytochrome P450 2C9 (P11712 whole entry): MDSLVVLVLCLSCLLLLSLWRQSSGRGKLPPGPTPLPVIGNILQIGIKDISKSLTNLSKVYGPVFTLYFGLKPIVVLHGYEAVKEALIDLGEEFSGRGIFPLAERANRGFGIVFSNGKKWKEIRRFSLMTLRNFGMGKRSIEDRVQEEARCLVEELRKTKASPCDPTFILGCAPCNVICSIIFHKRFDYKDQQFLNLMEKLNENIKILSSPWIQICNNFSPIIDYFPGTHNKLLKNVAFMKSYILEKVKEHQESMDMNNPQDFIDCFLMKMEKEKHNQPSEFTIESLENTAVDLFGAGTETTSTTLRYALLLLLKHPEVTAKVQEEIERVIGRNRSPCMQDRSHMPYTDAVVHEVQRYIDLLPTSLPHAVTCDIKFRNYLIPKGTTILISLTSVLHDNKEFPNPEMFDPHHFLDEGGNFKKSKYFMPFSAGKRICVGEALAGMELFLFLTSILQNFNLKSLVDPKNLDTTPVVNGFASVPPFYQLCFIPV
Chain of Voltage-gated inwardly rectifying potassium channel KCNH2 (Q12809 whole entry): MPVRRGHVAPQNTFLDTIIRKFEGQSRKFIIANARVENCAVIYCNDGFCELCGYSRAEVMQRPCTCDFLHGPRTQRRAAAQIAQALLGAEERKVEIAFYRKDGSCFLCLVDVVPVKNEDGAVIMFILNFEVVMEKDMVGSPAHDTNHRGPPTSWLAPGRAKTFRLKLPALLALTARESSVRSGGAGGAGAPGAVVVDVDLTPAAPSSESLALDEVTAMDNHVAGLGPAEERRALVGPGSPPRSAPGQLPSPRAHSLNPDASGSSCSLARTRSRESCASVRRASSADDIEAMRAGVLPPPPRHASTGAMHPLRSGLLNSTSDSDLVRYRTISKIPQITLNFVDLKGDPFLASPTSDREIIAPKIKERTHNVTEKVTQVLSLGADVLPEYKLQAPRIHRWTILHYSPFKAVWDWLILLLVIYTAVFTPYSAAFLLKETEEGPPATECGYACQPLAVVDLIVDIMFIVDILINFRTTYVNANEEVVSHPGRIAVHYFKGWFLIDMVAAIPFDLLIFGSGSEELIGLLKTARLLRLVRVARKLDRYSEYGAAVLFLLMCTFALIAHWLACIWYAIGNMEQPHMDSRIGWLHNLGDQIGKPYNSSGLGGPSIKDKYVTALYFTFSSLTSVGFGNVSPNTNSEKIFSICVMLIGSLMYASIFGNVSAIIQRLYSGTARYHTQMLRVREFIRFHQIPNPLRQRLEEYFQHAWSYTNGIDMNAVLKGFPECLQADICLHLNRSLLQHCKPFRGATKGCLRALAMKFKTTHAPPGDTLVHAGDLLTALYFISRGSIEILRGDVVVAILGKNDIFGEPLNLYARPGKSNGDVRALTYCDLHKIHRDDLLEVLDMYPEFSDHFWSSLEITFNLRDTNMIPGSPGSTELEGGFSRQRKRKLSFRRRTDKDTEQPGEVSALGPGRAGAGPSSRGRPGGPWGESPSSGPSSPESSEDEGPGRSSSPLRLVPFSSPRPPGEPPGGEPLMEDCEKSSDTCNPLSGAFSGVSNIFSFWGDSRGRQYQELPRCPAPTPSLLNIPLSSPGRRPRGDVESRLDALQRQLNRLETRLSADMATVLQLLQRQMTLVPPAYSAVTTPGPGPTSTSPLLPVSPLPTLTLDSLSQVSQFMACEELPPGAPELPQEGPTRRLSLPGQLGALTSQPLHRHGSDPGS
Chain of Cytochrome P450 2C19 (P33261 whole entry): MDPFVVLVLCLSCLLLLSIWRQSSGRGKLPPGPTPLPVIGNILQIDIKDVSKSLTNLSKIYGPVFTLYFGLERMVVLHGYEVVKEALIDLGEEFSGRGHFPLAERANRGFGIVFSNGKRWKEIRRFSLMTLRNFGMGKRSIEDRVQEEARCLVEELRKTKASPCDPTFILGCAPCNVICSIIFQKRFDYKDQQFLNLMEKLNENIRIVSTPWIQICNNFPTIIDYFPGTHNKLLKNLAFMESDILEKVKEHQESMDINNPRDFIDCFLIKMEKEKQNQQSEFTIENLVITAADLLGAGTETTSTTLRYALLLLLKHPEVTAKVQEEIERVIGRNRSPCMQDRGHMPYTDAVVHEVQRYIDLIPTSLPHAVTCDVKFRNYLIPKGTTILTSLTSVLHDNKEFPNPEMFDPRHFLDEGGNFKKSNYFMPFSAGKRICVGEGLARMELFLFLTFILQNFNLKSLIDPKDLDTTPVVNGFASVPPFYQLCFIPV
Chain of Cytochrome P450 2D6 (P10635 whole entry): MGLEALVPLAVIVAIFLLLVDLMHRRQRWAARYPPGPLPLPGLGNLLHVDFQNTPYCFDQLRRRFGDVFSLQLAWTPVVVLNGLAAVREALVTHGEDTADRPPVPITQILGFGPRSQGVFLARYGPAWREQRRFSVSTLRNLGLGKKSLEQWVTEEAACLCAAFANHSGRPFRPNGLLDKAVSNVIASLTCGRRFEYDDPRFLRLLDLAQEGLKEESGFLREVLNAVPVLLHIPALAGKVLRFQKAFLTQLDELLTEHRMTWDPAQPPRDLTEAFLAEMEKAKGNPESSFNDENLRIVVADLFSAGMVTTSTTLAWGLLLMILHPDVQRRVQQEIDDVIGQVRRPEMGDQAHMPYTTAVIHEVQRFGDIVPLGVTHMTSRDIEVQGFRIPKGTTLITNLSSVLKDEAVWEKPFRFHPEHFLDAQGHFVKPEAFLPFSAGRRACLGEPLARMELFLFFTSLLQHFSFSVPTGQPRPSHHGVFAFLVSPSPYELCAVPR

SMILES | IC50 [1] | remaining at […] [4] | IC50 (Cytochrome P450 2C9) | fraction unbound at 5 µM [8] | IC50 (Cytochrome P450 2D6) | IC50 [9] | IC50 (Cytochrome P450 2C19) | solubility kinetic at 2 h [14] | IC50 (Cytochrome P450 3A4) | Papp B→A at 10 µM [18] | microsomal CLint [19] | Papp A→B at 10 µM [20] | IC50 [23] | IC50 [24] | IC50 [26] | IC50 [28] | other results
Cc1ccc(-c2ccc(C(=O)NC(CN)c3ncc(CO)s3)[nH]2)cc1F (stereo in doubt) | 340 nM | 101% | > 25000 nM | 0.04 | > 25000 nM | 9980 nM | > 25000 nM | > 100 µM | > 25000 nM | 19.5 ×10⁻⁶ cm/s | < 10 µL/min/mg | 2.56 ×10⁻⁶ cm/s | 240 nM | 8010 nM | 7200 nM | 8300 nM | IC50 [2]: 300 nM; IC50 [3]: 280 nM; IC50 [5]: 310 nM; IC50 [6]: 760 nM; IC50 [7]: 220 nM; IC50 [10]: 400 nM; IC50 [11]: 500 nM; IC50 [12]: 490 nM; IC50 [13]: 200 nM; IC50 [15]: 400 nM; IC50 [16]: 300 nM; IC50 [17]: 350 nM; CC50 (MT2): 38000 nM; IC50 [21]: 220 nM; IC50 [22]: 42900 nM; CC50 (TZM): 38800 nM; IC50 [25]: 620 nM; IC50 [27]: 550 nM; IC50 [29]: 400 nM
Cc1nc(C(NC(=O)c2ccc(-c3ccc(Cl)cc3)[nH]2)C2CCCCN2)sc1CO (centres undefined) | 1100 nM | 84% | > 25000 nM | 0.114 | > 25000 nM | 3800 nM | > 25000 nM | 65 µM (≈ 28.9 µg/mL) | > 25000 nM | 31.3 ×10⁻⁶ cm/s | < 10 µL/min/mg | 2.31 ×10⁻⁶ cm/s | 790 nM | > 25000 nM | 47000 nM | 6100 nM | IC50 [30]: 1400 nM; CC50 at 96 h [31]: 24800 nM; CC50 at 72 h [32]: 23600 nM
